Assay results published in ChEMBL document CHEMBL1126803, “Stereospecific and selective 5-HT2 antagonism in a series of 5-substituted trans-1-piperazino-3-phenylindans” (J Med Chem, 1993).

Tests used:
D(2) dopamine receptor = D(2) dopamine receptor (Rattus norvegicus, UniProt P61169); experiment: Displacement of [3H]spiperone from dopamine D2 receptors in rat striatal membranes; type: cell membranes, Membrane
In short: (§1)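 Radioligand displacement from rat brain membranes: 3H-ketanserin on cortical membranes (5-HT2), 3H-prazosin on whole brain membranes (alpha1), 3H-spiperone on striatal membranes (D2). Two full concentration-effect curves per compound, each with five test drug concentrations in triplicate spanning three decades. IC50 estimated from curves on a log-concentration scale. Outliers beyond 3 times the sd-ratio were discarded after extra determinations.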

[1] = target: T1, Adrenergic receptor alpha-1 (Rattus norvegicus, UniProt P15823+P23944+P43140); experiment: Displacement of [3H]prazosin from alpha-1 adrenoceptors in whole rat brain membranes; type: cell membranes; in short: as §1
T1 sequence (P15823 whole entry): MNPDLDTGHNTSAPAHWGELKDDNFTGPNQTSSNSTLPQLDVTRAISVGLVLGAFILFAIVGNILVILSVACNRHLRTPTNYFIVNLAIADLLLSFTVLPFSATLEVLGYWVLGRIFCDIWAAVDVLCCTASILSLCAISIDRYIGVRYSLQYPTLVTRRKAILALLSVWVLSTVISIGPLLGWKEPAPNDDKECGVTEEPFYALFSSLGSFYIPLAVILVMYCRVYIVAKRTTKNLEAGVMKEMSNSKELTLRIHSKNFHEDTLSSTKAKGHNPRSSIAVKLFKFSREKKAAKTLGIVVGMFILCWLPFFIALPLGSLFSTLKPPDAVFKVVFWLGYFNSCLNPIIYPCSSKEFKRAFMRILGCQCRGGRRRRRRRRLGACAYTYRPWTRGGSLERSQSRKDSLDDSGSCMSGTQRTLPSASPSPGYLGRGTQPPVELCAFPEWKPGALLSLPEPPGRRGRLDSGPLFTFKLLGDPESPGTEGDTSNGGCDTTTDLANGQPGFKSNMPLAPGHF
T1 sequence (P23944 whole entry): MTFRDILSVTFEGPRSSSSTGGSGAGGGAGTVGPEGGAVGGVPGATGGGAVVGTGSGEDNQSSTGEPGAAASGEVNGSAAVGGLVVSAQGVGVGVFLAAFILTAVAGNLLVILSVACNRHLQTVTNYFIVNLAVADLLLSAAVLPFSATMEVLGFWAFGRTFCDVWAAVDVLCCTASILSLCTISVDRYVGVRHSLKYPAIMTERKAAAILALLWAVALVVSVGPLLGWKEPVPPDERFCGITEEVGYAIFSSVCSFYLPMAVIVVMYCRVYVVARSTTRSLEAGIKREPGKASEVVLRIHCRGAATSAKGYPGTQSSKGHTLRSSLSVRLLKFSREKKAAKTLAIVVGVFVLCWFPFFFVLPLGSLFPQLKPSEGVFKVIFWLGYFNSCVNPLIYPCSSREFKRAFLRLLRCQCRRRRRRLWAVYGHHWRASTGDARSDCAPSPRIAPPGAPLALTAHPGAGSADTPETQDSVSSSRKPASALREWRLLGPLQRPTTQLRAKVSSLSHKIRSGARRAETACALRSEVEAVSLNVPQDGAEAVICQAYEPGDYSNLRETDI
T1 sequence (P43140 whole entry): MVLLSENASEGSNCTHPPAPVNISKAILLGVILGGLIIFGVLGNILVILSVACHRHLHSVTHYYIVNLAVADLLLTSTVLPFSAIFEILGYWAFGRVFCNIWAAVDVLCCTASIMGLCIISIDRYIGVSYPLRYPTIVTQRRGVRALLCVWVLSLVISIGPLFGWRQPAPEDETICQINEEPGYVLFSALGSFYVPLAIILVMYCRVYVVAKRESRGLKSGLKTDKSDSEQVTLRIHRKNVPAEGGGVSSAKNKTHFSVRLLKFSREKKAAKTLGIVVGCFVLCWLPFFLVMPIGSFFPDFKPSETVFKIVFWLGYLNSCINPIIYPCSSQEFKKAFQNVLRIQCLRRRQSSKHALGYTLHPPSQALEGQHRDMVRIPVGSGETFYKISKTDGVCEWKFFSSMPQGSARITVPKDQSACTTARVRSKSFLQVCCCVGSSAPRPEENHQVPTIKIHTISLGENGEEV

Rattus norvegicus = species: Rattus norvegicus; experiment: Inhibition of quipazine-induced head twitches in rats after 2 hrs of pretreatment; type: functional
In short: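 Test drug was given sc or po to rats 2 or 24 h before quipazine (15 µmol/kg, sc). Head twitches were counted 30-40 min after quipazine, at least four animals per dose. Counts were expressed as percent of a quipazine-only control group.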

[2] = target: Serotonin 2 (5-HT2) receptor (Rattus norvegicus, UniProt P30994+P08909+P14842); experiment: Displacement of [3H]ketanserin from 5-hydroxytryptamine 2 receptor in rat cortical membranes; type: cell membranes, Membrane; in short: as §1
[3] = Rattus norvegicus, read-out: ED50

Chain of D(2) dopamine receptor (P61169 whole entry): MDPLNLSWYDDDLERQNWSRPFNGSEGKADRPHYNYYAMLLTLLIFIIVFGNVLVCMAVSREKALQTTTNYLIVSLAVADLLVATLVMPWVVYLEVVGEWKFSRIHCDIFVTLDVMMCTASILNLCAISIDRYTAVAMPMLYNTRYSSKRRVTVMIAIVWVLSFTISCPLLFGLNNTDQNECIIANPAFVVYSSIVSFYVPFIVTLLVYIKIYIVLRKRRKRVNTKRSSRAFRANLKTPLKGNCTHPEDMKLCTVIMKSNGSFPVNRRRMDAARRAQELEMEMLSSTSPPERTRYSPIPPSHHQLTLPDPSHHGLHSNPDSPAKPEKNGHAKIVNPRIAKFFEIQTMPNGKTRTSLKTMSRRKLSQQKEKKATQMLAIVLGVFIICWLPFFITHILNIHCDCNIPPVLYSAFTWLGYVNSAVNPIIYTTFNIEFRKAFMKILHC

Structure (SMILES)	IC50 (D(2) dopamine receptor) [nM]	IC50 [1] [nM]	ED50 (Rattus norvegicus; [3]) [µmol/kg]	IC50 [2] [nM]	ED50 (Rattus norvegicus) [µM/kg]
O=C(O)/C=C\C(=O)O.O=C(O)/C=C\C(=O)O.O=c1[nH]c2ccccc2c(=O)n1CCN1CCN(C2CC(c3ccc(F)cc3)c3cc(Cl)ccc32)CC1 (stereo not drawn)	93	78	> 3.3	3.8	
O=C(O)/C=C\C(=O)O.O=C(O)/C=C\C(=O)O.OCCN1CCN(C2CC(c3ccc(F)cc3)c3cc(C(F)(F)F)ccc32)CC1 (stereo not drawn)		380	1	8.9	
Cl.Cl.O=C1CCCN1CCN1CCN(C2CC(c3ccc(F)cc3)c3cc(Cl)ccc32)CC1 (stereo not drawn)	500	370	2.7	10	
OCCN1CCN(C2CC(c3ccc(F)cc3)c3ccc(Cl)cc32)CC1 (stereo not drawn)	20	26	0.039	2.6	
Fc1ccc(C2CC(N3CCN(CCN4CCCN=C4S)CC3)c3ccc(Cl)cc32)cc1.O=C(O)/C=C\C(=O)O.O=C(O)/C=C\C(=O)O (stereo not drawn)	93	170	0.048	1.5	
CC(C)N1CCN(CCN2CCN(C3CC(c4ccc(Cl)cc4)c4cc(Cl)ccc43)CC2)C1=O.O=C(O)/C=C\C(=O)O (stereo not drawn)		180	2.9	15	
Cl.Cl.OCCN1CCN(C2CC(c3ccc(F)cc3)c3cc(F)ccc32)CC1 (single isomer, unassigned; (+))	330	72		12	0.33
O=C(O)/C=C\C(=O)O.O=C(O)/C=C\C(=O)O.O=C1NCCN1CCCN1CCN(C2CC(c3ccc(F)cc3)c3cc(Cl)ccc32)CC1 (stereo not drawn)	160	73	0.91	10	
O=C(O)/C=C\C(=O)O.O=C(O)/C=C\C(=O)O.O=C1NCCCN1CCN1CCN(C2CC(c3ccc(F)cc3)c3cc(Cl)ccc32)CC1 (stereo in doubt; (+)-41)	1700			120	
O=C(O)/C=C\C(=O)O.O=C(O)/C=C\C(=O)O.O=C1N(CCO)CCN1CCN1CCN(C2CC(c3ccc(F)cc3)c3cc(Cl)ccc32)CC1 (stereo not drawn)		710	1.1	6.1	
CC(C)N1CCN(CCN2CCN(C3CC(c4ccc(F)cc4)c4cc(C(F)(F)F)ccc43)CC2)C1=O.O=C(O)/C=C\C(=O)O.O=C(O)/C=C\C(=O)O (stereo not drawn)		370	0.13	3.7	
Cc1ccc(C2CC(N3CCN(CCN4CCN(C(C)C)C4=O)CC3)c3ccc(Cl)cc32)cc1.O=C(O)/C=C\C(=O)O (stereo not drawn)		60	> 3.5	11	
Cl.Cl.Fc1ccc(C2CC(N3CCN(CCN4CCCNC4=S)CC3)c3ccc(F)cc32)cc1 (racemic)	2900			42	
CC(C)N1CCN(CCN2CCN(C3CC(c4ccccc4F)c4cc(Cl)ccc43)CC2)C1=O.O=C(O)/C=C\C(=O)O.O=C(O)/C=C\C(=O)O (stereo not drawn)		670	2.1	3.5	
O=C(O)/C=C\C(=O)O.O=C(O)/C=C\C(=O)O.O=C1NCCCN1CCN1CCN(C2CC(c3ccc(F)cc3)c3cc(F)ccc32)CC1 (single isomer, unassigned; (-))	4000			57	
Cc1nc2sccn2c(=O)c1CCN1CCN(C2CC(c3ccc(F)cc3)c3cc(Cl)ccc32)CC1.O=C(O)/C=C\C(=O)O.O=C(O)/C=C\C(=O)O (stereo not drawn)	65	24	1.9	19	
CC(C)N1CCN(CCN2CCN(C3CC(c4ccccc4)c4cc(Cl)ccc43)CC2)C1=O.O=C(O)/C=C\C(=O)O.O=C(O)/C=C\C(=O)O (stereo not drawn)		510	1	9.9	
CC(C)N1CCN(CCN2CCN(C3CC(c4cccc(F)c4)c4cc(Cl)ccc43)CC2)C1=O.O=C(O)/C=C\C(=O)O (stereo not drawn)		970		26	
CN1CCN(CCN2CCN(C3CC(c4ccc(F)cc4)c4cc(Cl)ccc43)CC2)C1=O.O=C(O)/C=C\C(=O)O (stereo not drawn)		600	0.093	2.8	
Cc1ccc2c(c1)C(c1ccc(F)cc1)CC2N1CCN(CCO)CC1.O=C(O)/C=C\C(=O)O.O=C(O)/C=C\C(=O)O (stereo not drawn)	1100	270	> 2.1	12	
CC(C)N1CCN(CCN2CCN(C3CC(c4ccc(F)cc4)c4cc(Br)ccc43)CC2)C1=O.O=C(O)/C=C\C(=O)O.O=C(O)/C=C\C(=O)O (stereo not drawn)		270	0.098	6.4	
CC(C)N1CCN(CCN2CCN(C3CC(c4ccc(F)cc4)c4cc(Cl)ccc43)CC2)C1=O.O=C(O)/C=C\C(=O)O.O=C(O)/C=C\C(=O)O (stereo in doubt; 20)		260		3.9	0.06
O=C(O)/C=C\C(=O)O.O=C(O)/C=C\C(=O)O.O=C1N(CCN2CCN(C3CC(c4ccc(F)cc4)c4cc(Cl)ccc43)CC2)CCN1c1ccccc1 (stereo not drawn)		310	> 6.7	44	
CSc1ccc2c(c1)C(c1ccc(F)cc1)CC2N1CCN(CCN2CCN(C(C)C)C2=O)CC1 (stereo not drawn)		250	> 3.4	4	
CCN1CCN(CCN2CCN(C3CC(c4ccc(F)cc4)c4cc(Cl)ccc43)CC2)C1=O.O=C(O)/C=C\C(=O)O.O=C(O)/C=C\C(=O)O (stereo not drawn)		240	0.042	2.6	
Cl.Cl.Fc1ccc(C2CC(N3CCN(CCN4CCCNC4=S)CC3)c3ccc(Cl)cc32)cc1 (stereo in doubt; (+)-39)	490	350		21	
O=C1NCCN1CCN1CCN(C2CC(c3ccc(F)cc3)c3cc(Cl)ccc32)CC1 (stereo not drawn)		200	0.34	2.9	
Cl.Cl.OCCN1CCN(C2CC(c3ccc(F)cc3)c3cc(Cl)ccc32)CC1 (stereo in doubt; 10)		230		25	0.23
